# An excerpt weighted towards active compounds, which were near 2% of everything screened.
# S100A4 inh HTS: blocks human S100A4 binding to myosin IIA peptide; S100A4/TAMRA-MyoIIA peptide fluorescence polarization; inhibition, % at 10.7 µM; AID 652163; 360,000 compounds, 0.14% hits;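 active means mean inhibition of at least 70% across replicates, with every replicate also reaching that level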
# Target sequence (P26447 whole entry, looked up): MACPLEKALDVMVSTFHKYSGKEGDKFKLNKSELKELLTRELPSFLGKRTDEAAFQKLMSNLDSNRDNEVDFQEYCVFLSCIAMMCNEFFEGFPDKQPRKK
#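 assay system = human S100A4 monomer with TAMRA-labelled myosin IIA peptide | also added = labelled myosin peptide probe, 5 nM | incubation = 5 min between mix addition and reading | control set = DMSO and TFP controls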
# CAL PDZ FP-1: CAL PDZ (human) peptide binding inhibition | purified CAL PDZ, TMR-peptide fluorescence polarization, 1 h | inhibition, % at 24.9 µM | 300,000 compounds, 0.92% hits | AID 602252;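 active means mean inhibition of at least 30% with at least half of replicates also reaching 30%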;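 further: 0% = DMSO neutral control and 100% = excess unlabeled competitor peptide PRC23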
# dFosB activator: enhances mouse delta FosB homodimer DNA binding; activation, % at 25 µM; purified delta FosB, TAMRA-CDK5 oligo fluorescence polarization; percent of positive-control signal above neutral wells; 340,000 compounds, 0.99% hits; P13346;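 active means mean activation above about 17%, with every replicate also reaching it, limit read from the data, passing the limit was not always enough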
# Target sequence (P13346 whole entry, looked up): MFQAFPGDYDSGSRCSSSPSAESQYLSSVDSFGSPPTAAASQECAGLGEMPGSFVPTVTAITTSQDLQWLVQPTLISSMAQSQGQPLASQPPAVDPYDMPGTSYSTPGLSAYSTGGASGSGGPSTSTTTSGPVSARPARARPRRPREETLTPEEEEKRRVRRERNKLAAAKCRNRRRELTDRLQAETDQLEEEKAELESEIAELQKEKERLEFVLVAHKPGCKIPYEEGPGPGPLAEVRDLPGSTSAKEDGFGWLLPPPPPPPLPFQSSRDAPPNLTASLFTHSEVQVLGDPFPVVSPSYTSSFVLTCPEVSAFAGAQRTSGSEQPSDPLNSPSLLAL
# C2C12 statin: protects C2C12 myotubes from simvastatin toxicity | ATP luminescence, 48 h; scaled: DMSO 0, geranylgeraniol control 100 | rescue of ATP level, % at 7.49 µM | 330,000 compounds, 0.78% hits | AID 602340;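 active means mean ATP rescue above about 67%, or every replicate alone reaching that limit, limit read from the data, passing the limit was not always enough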;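 further: myotubes were challenged with 10 µM simvastatin during compound exposure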
# CAL PDZ FP-2: human CAL PDZ-peptide interaction inhibition; Q9HD26; purified CAL PDZ, TMR-peptide fluorescence polarization, 1 h; inhibition, % at 20 µM; 330,000 compounds, 0.02% hits; AID 504414;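 active means highest replicate inhibition of at least 40%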;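 further: plate controls were DMSO neutral control wells for no effect and unlabeled competitor peptide control wells for full effect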
#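 Material: tagged CAL PDZ protein CerCALP, purified; buffer or medium: sodium phosphate/NaCl buffer pH 7.4 with TCEP, IgG, Thesit; also added: fluorescent TMR peptide probe; schedule: 1 h incubation at room temperature before polarization reading; technique: fluorescence polarization from S- and P-plane intensities, G-factor corrected; control set: unlabelled peptide and DMSO controls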
# CDK5 p35 inh: CDK5/p35 (human) kinase inhibition; Recombinant CDK5/p35, ADP-Glo luminescence, 60 min; inhibition, % at 10 µM; Q00535+Q15078; 330,000 compounds, 0.01% hits;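 active means highest replicate inhibition of at least 50% and at least 75% of replicates reaching 50%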;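 further: plate controls were DMSO neutral control for no effect and GW8510 at 10 µM for full effect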
# * = called active by the depositor; / = no result shown.
SMILES,S100A4 inh HTS,CAL PDZ FP-1,dFosB activator,C2C12 statin,CAL PDZ FP-2,CDK5 p35 inh
CC(c1ccccc1)n1cc(C(=O)NCc2ccccn2)nn1 (stereo not given),/,29,-7,-14,-2,-1
CC(C)Sc1nnc(SCC(=O)NCCCN2CCCC2=O)s1,-3,44*,0,6,0,-1
CCCCn1c(N)c(N(C)C(=O)C2CCCC2)c(=O)[nH]c1=O,-2,43*,-3,4,0,1
O=C(Nc1ccc(Br)cc1)C1C2C=CC3(O2)C1C(=O)N(CCN1CCOCC1)C3C(=O)NC1CCCCC1 (stereo not given),0,-6,-11,3,-1,-1
O=C(NCC12CC3CC(CC(C3)C1)C2)c1nn2c(c1Cl)NC(c1ccco1)CC2C(F)(F)F (stereo not given),/,-4,-6,137*,-2,2
S=C(c1ccc(-c2ccc(Cl)c(Cl)c2)o1)N1CCOCC1,/,-9,4,16,-2,0
O=C(c1ccccn1)N1CCN(S(=O)(=O)c2ccc3ccccc3c2)CC1,-2,0,3,-7,0,0
C/C(=C\C(=O)O)C12CC3CC(CC(C3)C1)C2,/,31*,-1,/,/,-1
CCc1ccccc1NC(=O)CSc1nnc(CNC(=O)c2ccco2)n1C,-4,-2,-1,5,-1,-1
CC=Cc1ccc2n(c1=O)C[C@H]1[C@H](CO)[C@@H](C(=O)NCC3CC3)[C@@H]2N1Cc1cccnc1 (mixture of isomers),122*,/,/,-33,/,/
CC(C)[C@H](NC(=O)C1CCN(S(=O)(=O)c2ccccc2)CC1)C(=O)NCc1ccccc1,-1,-2,14,1,-2,0
CC(=O)c1cccc(NC(=O)CN(c2cccc(F)c2)S(C)(=O)=O)c1,/,-2,5,111*,-1,-4
COc1ccc(S(=O)(=O)Nc2ccc3c(c2)CC(=O)N([C@@H](C)CO)C[C@H](C)[C@@H](CN(C)Cc2ccc(Cl)c(Cl)c2)O3)cc1,-1,/,/,122*,/,/
COc1ccc(-c2cc(NC=O)c3ncc(-c4cccc(C(F)(F)F)c4)n3c2)c(OC)c1,-10,/,/,-4,/,/
C[C@@H]1CN([C@@H](C)CO)C(=O)Cc2cc(NC(=O)C3CC3)ccc2O[C@H]1CN(C)Cc1ccc(Oc2ccccc2)cc1,-5,/,/,74*,/,/
COc1ccc(C(=O)N2CCN(c3ccccc3OC)CC2)cc1,1,-1,-4,0,-1,-1
CC(OC(=O)c1cccc(O)c1)C(=O)N(C)Cc1ccccc1 (stereo not given),-7,0,-9,29,-1,0
COCCNC(=O)C[C@H]1C[C@H]2c3cc(NC(=O)COC)ccc3O[C@H]2[C@@H](CO)O1,-27,/,/,2,/,/
COCCn1cnc2c(c1=O)c1nc3ccccc3nc1n2/N=C/c1cccc(OC)c1,-4,34*,-40,/,-3,0
C[C@H]1CN([C@@H](C)CO)C(=O)Cc2cc(NC(=O)C3CC3)ccc2O[C@@H]1CN(C)Cc1ccc(Cl)c(Cl)c1,-2,/,/,12,/,/
C=CCN(C(=O)c1csnn1)C(C(=O)NCc1ccccc1)c1c(F)cccc1Cl (stereo not given),1,41*,-11,1,0,0
CC(CCc1ccccn1)C(=O)C(C)CCc1ccccn1 (stereo not given),9,81*,-2,-3,-1,-2
O=C(/C=C/c1ccccc1)NCCc1ccc2c(c1)OCCO2,-9,2,-1,/,-1,-1
COc1cccc(C(=O)Nc2ccc3nc4n(c(=O)c3c2)CCCC4)c1,-8,63*,-29,-32,-2,3
CN(C)CCNC(=O)c1cccc2nc3c(ccc4ccccc43)nc12,-20,2,73*,/,3,0
SMILES,S100A4 inh HTS,CAL PDZ FP-1,dFosB activator,C2C12 statin,CAL PDZ FP-2,CDK5 p35 inh
Cn1c(N)c(C(=O)COC(=O)C2(c3cccc(F)c3)CCCC2)c(=O)n(C)c1=O,/,5,-9,108*,-1,0
COc1ccccc1CN1CCNC(=O)C1CC(=O)N(C)Cc1nc(C)cs1 (stereo not given),-2,/,-3,6,0,-3
CCOc1ccc(NC(=O)CN2CCc3ccccc3C2)cc1,-10,0,-6,13,-2,2
CCOC(=O)c1ccccc1NC(=O)COc1ccccc1,/,/,-10,-8,-1,0
CC(C1CC1)N(Cc1ccccc1)C(=S)Nc1ccccc1Cl (stereo not given),-5,88*,1,-9,-1,-1
Cc1cc(C)nc(NC(=O)c2ccc(Br)cc2)n1,-2,-5,-3,1,1,2
CC(C)NC(=O)N(C)C[C@@H]1Oc2cc(-c3ccncc3)ccc2S(=O)(=O)N([C@H](C)CO)C[C@H]1C,160*,/,/,-11,/,/
Cc1ccc(C2=NN(C(=O)c3cccs3)C(c3ccccc3O)C2)cc1 (stereo not given),2,-3,9,/,-1,0
O=C(/C=C/c1cccc([N+](=O)[O-])c1)NCCSCc1cccc(Cl)c1,/,52*,2,/,0,-2
Cc1ccc(NC(=O)CC2COc3ccccc3O2)cc1 (stereo not given),/,0,-5,113*,-1,0
Cc1cc(C(=O)COC(=O)c2ccc(NC(=O)CC#N)cc2)c(C)n1CC(F)(F)F,10,/,/,-2,/,/
CCC(=O)Nc1ccc2c(c1)OC[C@H](C)N(C(=O)CN(C)C)C[C@@H](C)[C@H](OC)CN(C)C2=O,-30,/,/,13,/,/
CCn1c(SCC(=O)Nc2nc(C)c(C(=O)OC)s2)nnc1C(C)C,/,5,-15,82*,-5,1
c1cn2cc(CSC3CCCCC3)nc2s1,-1,-2,-1,6,0,0
CCn1c(/C=C/c2ccccc2C)nc2ccccc2c1=O,1,51*,-23,/,0,0
Cc1ccnc2nc(C(=O)OCCOc3ccc(F)cc3)nn12,-4,-3,-4,16,40*,1
COC(=O)c1c(NC(=O)C2COc3ccccc3O2)sc2c1CCN(C(C)=O)C2 (stereo not given),/,-4,-15,/,-5,-1
CCOc1ccc(C(=O)Nc2cccc3ncccc23)cc1Br,-3,/,-11,12,-2,1
O=C(CCCCCN1C(=O)CCC1=O)Nc1ncn[nH]1,/,10,6,/,0,-7
C/C(=N/NS(=O)(=O)c1cccc([N+](=O)[O-])c1)c1ccc2c(c1)OCO2,-8,-2,-5,20,0,-2
Cc1cc([N+](=O)[O-])nn1CC(=O)N(C)C1CCCCC1,-6,54*,6,-3,-1,0
C=CCn1c(=O)/c(=C\c2ccsc2)s/c1=C(/C#N)C(=O)NCCN1CCOCC1,/,12,-5,112*,-1,1
COc1ccc(NC(=S)Nc2ccc(S(N)(=O)=O)cc2)c(OC)c1,-5,37*,-5,/,-1,0
COC(=O)C1=C(O)/C(=C\c2ccc(OCC(=O)Nc3ccccc3OC)cc2)N=C1C,17,73*,0,13,0,4
